Only a selection was taken, and hits are over-represented in it overall.
Insulin prom act = activators of insulin promoter-driven GFP, primary screen, imaging, TRM-6 cells, eGFP reporter, cell count; plate-scaled: unstimulated 0, stimulated control 100; activation, % at 2 µM; 130,000 tested, 0.81% active;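 active = activation at 2 µM above a set limit, confirmed on inspection of the cell images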;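 also: share of cells whose green reporter signal exceeds an intensity cutoff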
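Test system: human fetal islet-derived TRM-6 cells with tamoxifen-inducible insulin promoter–eGFP reporter; schedule: overnight tamoxifen, then two-day compound incubation at 37 °C; measured by: high-content imaging of fixed cells with Hoechst nuclear stain; evaluation: percent cells above green-intensity threshold, converted to percent activation versus plate controls; control set: stimulated and unstimulated wells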
The depositor's hits bear a star.

SMILES | Insulin prom act
COc1ccc(C(=O)/C=C/c2ccc(OC(=O)c3cc(OC)c(OC)c(OC)c3)cc2)cc1 | 7.9
Cc1ccc2c(c1)C=CC(C)(C)S2(=O)=O | -3.3
O=C(NCCc1ccccc1)c1oc2ccccc2c1COc1ccccc1 | 80.0*
COc1ccc(-c2nnc(SCC(=O)Nc3ccccc3OC)o2)cc1 | 5.4
COC(=O)C1C(=O)NCC1c1ccccc1 (stereo not drawn) | 242.9
CCc1ccc(C2=NNC(=Nc3cccc(S(=O)(=O)N(C)C)c3)SC2)cc1 | 116.7
CCn1cc(C(=O)Nc2cc3c(cc2NC(C)=O)OCCO3)c(=O)c2ccc(C)nc21 | 0.0
O=C(CSc1ncn[nH]1)NC1CCCc2ccccc21 (stereo not drawn) | 0.0
CN(C(=O)CSC1=NC2C(N=N1)c1cc(Br)ccc1N2C)C1CCCCC1 (stereo not drawn) | -2.4
COc1ccc(-c2noc(CCN3C(=O)c4ccccc4C3=O)n2)cc1OC | -8.6
Cc1nc(NCCCO)c(C#N)c2c1COC(C)(C)C2 | 0.0
COc1cc(SC)ccc1C(=O)Nc1ccccc1C#N | 322.7
Cc1cc(C)n(-c2nc(C)nc3sc4c(c23)CCC(C)C4)n1 (stereo not drawn) | 1.3
COc1ccc(/C=N/Nc2cn[nH]c(=O)c2Cl)cc1 | 0.0
CCOc1ccc(NC(=O)C2CCCN(C(=O)NCc3ccccc3)C2)cc1 (stereo not drawn) | 493.3*
COC(=O)C1CN(S(=O)(=O)c2ccc(C)cc2)CCN1S(=O)(=O)c1ccc(C)cc1 (stereo not drawn) | 136.4*
Cc1nn(-c2ccccc2)c(C)c1/C=N/NC(=O)CSc1nnc(SCc2ccccc2Cl)s1 | 166.7
CCOc1cc(CNCCCN2CCOCC2)ccc1OCC(=O)NC(C)(C)C | -5.6
O=C(CSc1nnnn1C1CCCCC1)Nc1nc2c(s1)CCCC2 | 2.9
CC(c1nnc(SCC(=O)N2CCc3ccccc32)n1-c1ccc(Cl)cc1)N(C)C (stereo not drawn) | -3.3
COc1cc(/C=C(\C#N)c2nc3ccccc3[nH]2)cc(Br)c1OCc1ccc(F)cc1 | -6.7
COc1ccccc1/C=N/NC(=O)c1ccc(Br)cc1 | 7.1
CC1(C(=O)NC(=S)N(CCC#N)Cc2cccnc2)CC1(Cl)Cl (stereo not drawn) | -3.7
O=C(Nc1cc(S(=O)(=O)N2CCOCC2)ccc1N1CCOCC1)c1cnccn1 | 0.0
COc1ccccc1NS(=O)(=O)c1ccc(N/N=C(\C)C(C)C)c([N+](=O)[O-])c1 | -8.8
SMILES | Insulin prom act
CCCC(c1nnnn1C1CCCC1)N1CCN(C(=O)c2ccco2)CC1 (stereo not drawn) | 180.6*
CCOC(=O)N1CCN(C(=O)COc2ccc(S(=O)(=O)NC3CCCCC3)cc2C)CC1 | 122.7
CCOC(=O)c1sc2nc(N3CCOCC3)c3c(c2c1N)CCN(C)C3 | 500.0*
COc1ccc(C2(C(=O)Nc3ccc(C(=O)O)cc3)CCOCC2)cc1 | -95.5
COc1ccc2c(c1)c1c(n2C(C)=O)C(OC(C)=O)=NCC1 | 7.4
O=C1CC(N2CCN(C3CCc4ccccc4C3)CC2)C(=O)N1c1ccccc1 (stereo not drawn) | -5.4
O=C(CCSc1ccccc1)N1CCN(C(=O)c2ccco2)CC1 | 156.3
CCN(CC)S(=O)(=O)c1ccc2c3c(cccc13)C(=O)N2 | -71.4
Cc1ccccc1OCc1n[nH]c(=S)n1Cc1ccccc1 | 0.0
O=C(NNC(=O)C1CC(c2cccs2)=NO1)NC1CCCCC1 (stereo not drawn) | 106.7
COc1ccc(NC(=O)CSc2nnc(-c3ccoc3C)n2CC2CCCO2)cc1 (stereo not drawn) | 506.3*
Cc1ccc(-c2nnn(CC(=O)N(CC(=O)NC(C)C)c3cnc4ccccc4c3)n2)o1 | -71.4
CCC(C)NS(=O)(=O)c1ccc(OCC(=O)NCc2ccc3c(c2)OCO3)cc1 (stereo not drawn) | 0.0
O=C(O)C(NS(=O)(=O)c1ccc(F)cc1)c1ccccc1 (stereo not drawn) | -5.9
O=C(Nc1cccc2oc(=O)ccc12)c1ccc([N+](=O)[O-])cc1[N+](=O)[O-] | 0.0
O=C(Cc1ccccc1F)OCC(=O)N1CCN(C(=O)c2ccco2)CC1 | 0.0
COc1cccc(-c2nc(CS(=O)(=O)CC(=O)Nc3cccc(C)c3C)c(C)o2)c1 | -37.5
CCS(=O)(=O)c1ccc(O)c(NC(=O)c2cc(OC)c(OC)c(OC)c2)c1 | 0.0
Cc1ccc(-n2ncc3c(SCc4ccccc4)ncnc32)cc1 | 8.8
O=C(NCCN1CCCCCC1)c1ccc(N2CCCC2=O)cc1 | -8.6
CC(C)Cc1ccc(C(C)NC(=O)c2ccc(=O)[nH]c2)cc1 (stereo not drawn) | 350.0*
O=C(NC1CCCC1)C(c1ccccc1)N(Cc1ccc2c(c1)OCO2)C(=O)Cc1cccs1 (stereo not drawn) | 246.2
O=C(CSc1ncn[nH]1)NCCC(c1ccccc1)c1ccccc1 | 85.3*
O=C(CCn1c(=O)oc2ccccc21)N1CCN(c2ccccc2Cl)CC1 | 127.6
O=C(Nc1ccc2nc3n(c(=O)c2c1)CCCC3)c1cccc([N+](=O)[O-])c1 | 0.0
COc1cc(SC)ccc1C(=O)NCCOc1c(C)cc(C)cc1C | -3.4
COc1ccc(Br)cc1C(=O)Nc1ccc(C(=O)O)cc1 | 341.2*
COc1ccc(C(=O)NC(=S)Nc2ccccc2N2CCOCC2)cc1Br | -1.6
